The source of these data is ChEMBL document CHEMBL1143242, “Specific small-molecule activator of Aurora kinase A induces autophosphorylation in a cell-free system” (J Med Chem, 2008).

The target of data set [1] is T1, Aurora kinase A (Homo sapiens) (UniProt O14965).
T1 sequence (whole entry): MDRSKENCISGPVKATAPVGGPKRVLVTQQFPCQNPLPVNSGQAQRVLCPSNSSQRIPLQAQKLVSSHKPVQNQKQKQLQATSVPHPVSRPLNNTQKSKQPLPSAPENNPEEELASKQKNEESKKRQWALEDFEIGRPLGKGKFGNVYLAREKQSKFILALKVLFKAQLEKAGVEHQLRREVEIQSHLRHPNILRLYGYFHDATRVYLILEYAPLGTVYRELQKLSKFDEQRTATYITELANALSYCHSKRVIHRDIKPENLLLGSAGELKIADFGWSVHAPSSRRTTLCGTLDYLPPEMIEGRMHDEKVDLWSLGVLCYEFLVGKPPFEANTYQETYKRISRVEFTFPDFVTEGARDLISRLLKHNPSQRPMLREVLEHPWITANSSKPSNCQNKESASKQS
Description: Binding affinity to human AURA expressed in baculovirus in presence of anacardic acid. The procedure, abridged: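 Baculovirus-expressed, C-terminally His6-tagged AURA purified on Ni-NTA. Intrinsic fluorescence quenching was read at 301 nm (excitation 280 nm), with inner-filter correction. Ka came from double-reciprocal FR and the Chipman method.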

The target in data set [2] is T1, Aurora kinase A (Homo sapiens). Description: Binding affinity to human AURA expressed in baculovirus. The procedure, abridged: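 Baculovirus-expressed, C-terminally His6-tagged AURA purified on Ni-NTA. Excitation was at 280 nm and quenching of intrinsic fluorescence was read at 301 nm, with inner-filter correction. FR came from a double-reciprocal plot, and Ka was calculated by the Chipman method.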

For data set [3] the target is unchanged. Description: Binding affinity to human AURA expressed in baculovirus in presence of ATP.
Data set [4] has the same target. Description: Activation of human AURA activity expressed in baculovirus cells by time course assay.
Data set [5] shares this target. Description: Activation of human AURA autophosphorylation activity. In short, it runs like this:
(§1)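 Autophosphorylation read from the same gels: 1.5 µg histone H3 with AURA (40 ng) or AURB (120 ng) and [γ-32P]ATP, with or without compound at 25 and 50 µM in DMSO. Reactions precipitated with 25% TCA, resolved on 15% SDS-PAGE, then autoradiographed.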

Data set [6] addresses Aurora kinase B (Homo sapiens) (UniProt Q96GD4). Nature of the data set: Activation of human AURB autophosphorylation activity. In short, it runs like this: as §1
The target is the same in data set [7]. Nature of the data set: Activation of human AURB mediated histone H3 phosphorylation by phosphoimager analyzer. The procedure, abridged:
(§2)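 Compound (5–50 µM, in DMSO) preincubated 5 min at 30 °C, then [γ-32P]ATP added for 10 min. 25% TCA precipitation, 15% SDS-PAGE, autoradiography; phosphoimager quantitation of relative intensity versus DMSO control.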

In data set [8] the target is T1, Aurora kinase A (Homo sapiens). Description: Activation of human AURA mediated histone H3 phosphorylation by phosphoimager analyzer. In short, it runs like this:
as §2

For data set [9] the target is unchanged. Nature of the data set: Activation of human AURA assessed as histone H3 phosphorylation. In short, it runs like this: as §2
Substrate in data set [10]: C=CC/C=C\C/C=C\CCCCCCCc1cccc(O)c1C(=O)O
Nature of the data set: Activity of human AURA expressed in baculovirus at 50 uM by phosphorimager analyzer. The procedure, abridged:
as §2

Substrate in data set [11]: C=CC/C=C\C/C=C\CCCCCCCc1cccc(O)c1C(=O)O
Description: Ratio of Kcat for human AURA to Km for human AURA. The procedure, abridged:
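AURA kinase assay with H3 substrate, with increasing [γ-32P]ATP (2.5–15 µM) in the presence of DMSO or 50 µM compound; 5 min 30 °C preincubation, 10 min reaction, TCA precipitation, PAGE and phosphoimager quantitation. Km, Vmax and kcat fitted from activity against ATP concentration.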

Calls of active or inactive are those of the source. The rule behind the calls is not given here.

Aurora kinase B (Homo sapiens), sequence (Q96GD4 whole entry): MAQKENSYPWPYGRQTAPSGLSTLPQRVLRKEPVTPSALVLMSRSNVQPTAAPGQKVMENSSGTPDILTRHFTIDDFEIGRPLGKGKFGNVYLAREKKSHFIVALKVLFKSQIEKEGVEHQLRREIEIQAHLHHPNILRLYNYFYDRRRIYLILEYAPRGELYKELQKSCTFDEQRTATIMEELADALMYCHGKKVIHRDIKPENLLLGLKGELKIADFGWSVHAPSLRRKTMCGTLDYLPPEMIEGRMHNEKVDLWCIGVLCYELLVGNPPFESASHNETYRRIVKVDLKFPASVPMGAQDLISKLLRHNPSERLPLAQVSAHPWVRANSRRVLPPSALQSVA

In the case of `Nc1ncnc2c1ncn2[C@@H]1O[C@H](COP(=O)(O)OP(=O)(O)OP(=O)(O)O)[C@@H](O)[C@H]1O`, the Ka in data set [1] was found to be 27.5 nM⁻¹; in [2], 5.7 µM⁻¹.

Turning to `C=CC/C=C\C/C=C\CCCCCCCc1cccc(O)c1C(=O)O`, the Ka was 10.1 µM⁻¹ in data set [3] and 5.2 µM⁻¹ in [2]. The outcome in [4], in data set [5] and in data set [8] was Active. Moreover, the outcome in data set [6] and in [7] was inactive. Moreover, in data set [9], the Activity entry was “Dose-dependent effect”.

B1: Aurora kinase A (Homo sapiens), O14965 (protein)
chain: T1 sequence (whole entry)
As for B1, in [10], the Km (in general, the concentration of substrate that gives half-maximal velocity) came out at 40.2 mM; the Vmax (in general, the rate approached at saturating substrate) is 62.5 mmol/min/mg; the kcat (commonly the number of substrate molecules converted per active site and unit of time at saturation) came out at 282 s⁻¹. For the same molecule, in data set [11], the kcat/Km (as a rule, the second-order rate constant that governs catalysis at low substrate concentration) came to 6990 M⁻¹ s⁻¹.
